Data from ChEMBL document CHEMBL1155297, “Synthesis, antimicrobial and antioxidant activities of substituted pyrazoles, isoxazoles, pyrimidine and thioxopyrimidine derivatives” (2009).
≈ marks a conversion by molar mass, not a printed value.

Test system: Staphylococcus aureus
Assay: Antibacterial activity against Staphylococcus aureus NCIM 5021 at 100 ug/disk after 24 hrs by agar disk diffusion method
Format: functional
Settings: NCIM 5021, 24 h, read-out: IZ
Summary of the method: (§1)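 Agar disc diffusion on nutrient agar plates pre-inoculated with each bacterium. Sterile 6 mm filter-paper discs were moistened with compound in DMSO at the stated per-disc amount. Plates were incubated at 37 °C, and the growth-inhibition zone diameter was read after 24 h. Each determination was run in triplicate, and the mean of three independent readings is reported.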
With Cc1ccc(C(=O)CC(C(=O)c2ccc(C)cc2)C2C(N)=NN=C2N)cc1 (centres undefined) the zone of inhibition at 100 µg/disc was 25 mm. Compound O=C(N[C@H](CO)[C@H](O)c1ccc([N+](=O)[O-])cc1)C(Cl)Cl [CHLORAMPHENICOL] has a zone of inhibition at 100 µg/disc of 35 mm. NC1=NC(=S)N=C(N)C1C(CS(=O)(=O)c1ccc(Cl)cc1)S(=O)(=O)c1ccc(Cl)cc1 (centres undefined) showed a zone of inhibition at 100 µg/disc of 25 mm.

Test system: Staphylococcus aureus
Assay: Antibacterial activity against Staphylococcus aureus NCIM 5021 at 200 ug/disk after 24 hrs by agar disk diffusion method
Format: functional
Settings: NCIM 5021, 24 h, read-out: IZ
Summary of the method: as §1
Compound Cc1ccc(C(=O)CC(C(=O)c2ccc(C)cc2)C2C(N)=NN=C2N)cc1 (centres undefined) has a zone of inhibition at 200 µg/disc of 28 mm. In the case of O=C(N[C@H](CO)[C@H](O)c1ccc([N+](=O)[O-])cc1)C(Cl)Cl [CHLORAMPHENICOL], the zone of inhibition at 200 µg/disc is reported as 41 mm. With NC1=NC(=S)N=C(N)C1C(CS(=O)(=O)c1ccc(Cl)cc1)S(=O)(=O)c1ccc(Cl)cc1 (centres undefined) the zone of inhibition at 200 µg/disc was 27 mm.

Test system: Bacillus subtilis
Assay: Antibacterial activity against Bacillus subtilis NCIM 2063 at 100 ug/disk after 24 hrs by agar disk diffusion method
Format: functional
Settings: NCIM 2063, 24 h, read-out: IZ
Summary of the method: as §1
In the case of Cc1ccc(C(=O)CC(C(=O)c2ccc(C)cc2)C2C(N)=NN=C2N)cc1 (centres undefined), the zone of inhibition at 100 µg/disc is reported as 27 mm. O=C(N[C@H](CO)[C@H](O)c1ccc([N+](=O)[O-])cc1)C(Cl)Cl [CHLORAMPHENICOL] showed a zone of inhibition at 100 µg/disc of 38 mm. For NC1=NC(=S)N=C(N)C1C(CS(=O)(=O)c1ccc(Cl)cc1)S(=O)(=O)c1ccc(Cl)cc1 (centres undefined), the zone of inhibition at 100 µg/disc was 23 mm.

Test system: Bacillus subtilis
Assay: Antibacterial activity against Bacillus subtilis NCIM 2063 at 200 ug/disk after 24 hrs by agar disk diffusion method
Format: functional
Settings: NCIM 2063, 24 h, read-out: IZ
Summary of the method: as §1
With Cc1ccc(C(=O)CC(C(=O)c2ccc(C)cc2)C2C(N)=NN=C2N)cc1 (centres undefined) the zone of inhibition at 200 µg/disc was 29 mm. O=C(N[C@H](CO)[C@H](O)c1ccc([N+](=O)[O-])cc1)C(Cl)Cl [CHLORAMPHENICOL] showed a zone of inhibition at 200 µg/disc of 44 mm. Compound NC1=NC(=S)N=C(N)C1C(CS(=O)(=O)c1ccc(Cl)cc1)S(=O)(=O)c1ccc(Cl)cc1 (centres undefined) has a zone of inhibition at 200 µg/disc of 25 mm.

Test system: Klebsiella pneumoniae
Assay: Antibacterial activity against Klebsiella pneumoniae NCIM 2957 at 100 ug/disk after 24 hrs by agar disk diffusion method
Format: functional
Settings: NCIM 2957, 24 h, read-out: IZ
Summary of the method: as §1
For Cc1ccc(C(=O)CC(C(=O)c2ccc(C)cc2)C2C(N)=NN=C2N)cc1 (centres undefined), the zone of inhibition at 100 µg/disc was 25 mm. For O=C(N[C@H](CO)[C@H](O)c1ccc([N+](=O)[O-])cc1)C(Cl)Cl [CHLORAMPHENICOL], the zone of inhibition at 100 µg/disc was 37 mm. With NC1=NC(=S)N=C(N)C1C(CS(=O)(=O)c1ccc(Cl)cc1)S(=O)(=O)c1ccc(Cl)cc1 (centres undefined) the zone of inhibition at 100 µg/disc was 20 mm.

Test system: Klebsiella pneumoniae
Assay: Antibacterial activity against Klebsiella pneumoniae NCIM 2957 at 200 ug/disk after 24 hrs by agar disk diffusion method
Format: functional
Settings: NCIM 2957, 24 h, read-out: IZ
Summary of the method: as §1
Compound Cc1ccc(C(=O)CC(C(=O)c2ccc(C)cc2)C2C(N)=NN=C2N)cc1 (centres undefined) has a zone of inhibition at 200 µg/disc of 27 mm. For O=C(N[C@H](CO)[C@H](O)c1ccc([N+](=O)[O-])cc1)C(Cl)Cl [CHLORAMPHENICOL], the zone of inhibition at 200 µg/disc was 42 mm. NC1=NC(=S)N=C(N)C1C(CS(=O)(=O)c1ccc(Cl)cc1)S(=O)(=O)c1ccc(Cl)cc1 (centres undefined) gave a zone of inhibition at 200 µg/disc of 22 mm.

Test system: Proteus vulgaris
Assay: Antibacterial activity against Proteus vulgaris NCIM 2027 at 100 ug/disk after 24 hrs by agar disk diffusion method
Format: functional
Settings: NCIM 2027, 24 h, read-out: IZ
Summary of the method: as §1
Cc1ccc(C(=O)CC(C(=O)c2ccc(C)cc2)C2C(N)=NN=C2N)cc1 (centres undefined) gave a zone of inhibition at 100 µg/disc of 24 mm. With O=C(N[C@H](CO)[C@H](O)c1ccc([N+](=O)[O-])cc1)C(Cl)Cl [CHLORAMPHENICOL] the zone of inhibition at 100 µg/disc was 42 mm. With NC1=NC(=S)N=C(N)C1C(CS(=O)(=O)c1ccc(Cl)cc1)S(=O)(=O)c1ccc(Cl)cc1 (centres undefined) the zone of inhibition at 100 µg/disc was 21 mm.

Test system: Proteus vulgaris
Assay: Antibacterial activity against Proteus vulgaris NCIM 2027 at 200 ug/disk after 24 hrs by agar disk diffusion method
Format: functional
Settings: NCIM 2027, 24 h, read-out: IZ
Summary of the method: as §1
Work on Cc1ccc(C(=O)CC(C(=O)c2ccc(C)cc2)C2C(N)=NN=C2N)cc1 (centres undefined) yielded a zone of inhibition at 200 µg/disc of 26 mm. For O=C(N[C@H](CO)[C@H](O)c1ccc([N+](=O)[O-])cc1)C(Cl)Cl [CHLORAMPHENICOL], the zone of inhibition at 200 µg/disc was 45 mm. In the case of NC1=NC(=S)N=C(N)C1C(CS(=O)(=O)c1ccc(Cl)cc1)S(=O)(=O)c1ccc(Cl)cc1 (centres undefined), the zone of inhibition at 200 µg/disc is reported as 23 mm.

Test system: Fusarium solani
Assay: Antifungal activity against Fusarium solani NCIM 1330 at 100 ug/disk after 48 hrs by agar disk diffusion method
Format: functional
Settings: NCIM 1330, 48 h, read-out: IZ
Summary of the method: (§2)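 Fungal disc diffusion on nutrient agar plates pre-inoculated with each fungus. 6 mm sterile paper discs carried the compound in DMSO at the stated amount per disc. Plates were held at 37 °C, and inhibition-zone diameter was measured after 48 h. Values are the mean of three independent triplicate readings.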
Work on Cc1ccc(C(=O)CC(C(=O)c2ccc(C)cc2)C2C(N)=NN=C2N)cc1 (centres undefined) yielded a zone of inhibition at 100 µg/disc of 32 mm. With NC1=NC(=S)N=C(N)C1C(CS(=O)(=O)c1ccc(Cl)cc1)S(=O)(=O)c1ccc(Cl)cc1 (centres undefined) the zone of inhibition at 100 µg/disc was 22 mm.

Test system: Fusarium solani
Assay: Antifungal activity against Fusarium solani NCIM 1330 at 200 ug/disk after 48 hrs by agar disk diffusion method
Format: functional
Settings: NCIM 1330, 48 h, read-out: IZ
Summary of the method: as §2
In the case of Cc1ccc(C(=O)CC(C(=O)c2ccc(C)cc2)C2C(N)=NN=C2N)cc1 (centres undefined), the zone of inhibition at 200 µg/disc is reported as 35 mm. With NC1=NC(=S)N=C(N)C1C(CS(=O)(=O)c1ccc(Cl)cc1)S(=O)(=O)c1ccc(Cl)cc1 (centres undefined) the zone of inhibition at 200 µg/disc was 25 mm.

Test system: Curvularia lunata
Assay: Antifungal activity against Curvularia lunata NCIM 716 at 100 ug/disk after 48 hrs by agar disk diffusion method
Format: functional
Settings: NCIM 716, 48 h, read-out: IZ
Summary of the method: as §2
Cc1ccc(C(=O)CC(C(=O)c2ccc(C)cc2)C2C(N)=NN=C2N)cc1 (centres undefined) gave a zone of inhibition at 100 µg/disc of 31 mm. For NC1=NC(=S)N=C(N)C1C(CS(=O)(=O)c1ccc(Cl)cc1)S(=O)(=O)c1ccc(Cl)cc1 (centres undefined), the zone of inhibition at 100 µg/disc was 25 mm.

Test system: Curvularia lunata
Assay: Antifungal activity against Curvularia lunata NCIM 716 at 200 ug/disk after 48 hrs by agar disk diffusion method
Format: functional
Settings: NCIM 716, 48 h, read-out: IZ
Summary of the method: as §2
Compound Cc1ccc(C(=O)CC(C(=O)c2ccc(C)cc2)C2C(N)=NN=C2N)cc1 (centres undefined) has a zone of inhibition at 200 µg/disc of 33 mm. In the case of NC1=NC(=S)N=C(N)C1C(CS(=O)(=O)c1ccc(Cl)cc1)S(=O)(=O)c1ccc(Cl)cc1 (centres undefined), the zone of inhibition at 200 µg/disc is reported as 28 mm.

Test system: Aspergillus niger
Assay: Antifungal activity against Aspergillus niger NCIM 596 at 100 ug/disk after 48 hrs by agar disk diffusion method
Format: functional
Settings: NCIM 596, 48 h, read-out: IZ
Summary of the method: as §2
Work on Cc1ccc(C(=O)CC(C(=O)c2ccc(C)cc2)C2C(N)=NN=C2N)cc1 (centres undefined) yielded a zone of inhibition at 100 µg/disc of 30 mm. Work on NC1=NC(=S)N=C(N)C1C(CS(=O)(=O)c1ccc(Cl)cc1)S(=O)(=O)c1ccc(Cl)cc1 (centres undefined) yielded a zone of inhibition at 100 µg/disc of 20 mm.

Test system: Aspergillus niger
Assay: Antifungal activity against Aspergillus niger NCIM 596 at 200 ug/disk after 48 hrs by agar disk diffusion method
Format: functional
Settings: NCIM 596, 48 h, read-out: IZ
Summary of the method: as §2
Cc1ccc(C(=O)CC(C(=O)c2ccc(C)cc2)C2C(N)=NN=C2N)cc1 (centres undefined) gave a zone of inhibition at 200 µg/disc of 31 mm. Work on NC1=NC(=S)N=C(N)C1C(CS(=O)(=O)c1ccc(Cl)cc1)S(=O)(=O)c1ccc(Cl)cc1 (centres undefined) yielded a zone of inhibition at 200 µg/disc of 23 mm.

Test system: Staphylococcus aureus
Assay: Antibacterial activity against Staphylococcus aureus NCIM 5021 after 24 hrs by microdilution susceptibility method
Format: functional
Settings: NCIM 5021, 24 h
Summary of the method: (§3)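 MIC by microdilution susceptibility; compounds in DMSO, bacterial suspensions inoculated into wells. Incubation was at 36 °C for 24 h. MIC is the lowest compound concentration showing no turbidity. Chloramphenicol served as reference antibacterial.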
O=C(N[C@H](CO)[C@H](O)c1ccc([N+](=O)[O-])cc1)C(Cl)Cl [CHLORAMPHENICOL] gave an MIC of 6.25 µg/mL (≈ 19.3 µM).

Test system: Bacillus subtilis
Assay: Antibacterial activity against Bacillus subtilis NCIM 2063 after 24 hrs by microdilution susceptibility method
Format: functional
Settings: NCIM 2063, 24 h
Summary of the method: as §3
For O=C(N[C@H](CO)[C@H](O)c1ccc([N+](=O)[O-])cc1)C(Cl)Cl [CHLORAMPHENICOL], the MIC was 6.25 µg/mL (≈ 19.3 µM).

Test system: Klebsiella pneumoniae
Assay: Antibacterial activity against Klebsiella pneumoniae NCIM 2957 after 24 hrs by microdilution susceptibility method
Format: functional
Settings: NCIM 2957, 24 h
Summary of the method: as §3
With O=C(N[C@H](CO)[C@H](O)c1ccc([N+](=O)[O-])cc1)C(Cl)Cl [CHLORAMPHENICOL] the MIC was 12.5 µg/mL (≈ 38.7 µM).

Test system: Proteus vulgaris
Assay: Antibacterial activity against Proteus vulgaris NCIM 2027 after 24 hrs by microdilution susceptibility method
Format: functional
Settings: NCIM 2027, 24 h
Summary of the method: as §3
O=C(N[C@H](CO)[C@H](O)c1ccc([N+](=O)[O-])cc1)C(Cl)Cl [CHLORAMPHENICOL] gave an MIC of 12.5 µg/mL (≈ 38.7 µM).

Test system: Radical scavenging activity
Assay: Antioxidant activity assessed as DPPH free radical scavenging activity at 100 uM after 20 mins
Format: functional
Settings: not given
Summary of the method: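 DPPH scavenging: compound solutions were added to DPPH in dioxane/ethanol and kept at ambient temperature for 20 min. Absorbance was read at 517 nm. The test–control difference was expressed as percent DPPH radical scavenging.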
Cc1ccc(C(=O)CC(C(=O)c2ccc(C)cc2)C2C(N)=NN=C2N)cc1 (centres undefined) showed an inhibition of 66.5%. In the case of NC1=NC(=S)N=C(N)C1C(CS(=O)(=O)c1ccc(Cl)cc1)S(=O)(=O)c1ccc(Cl)cc1 (centres undefined), the inhibition is reported as 47.9%.

Test system: not listed separately
Assay: Antioxidant activity assessed as nitric oxide production at 100 uM after 120 mins by Griess reagent method
Format: functional
Settings: not given
Summary of the method: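 Nitric oxide assay with Griess read-out. At intervals, 0.5 ml of incubation solution was mixed with 0.5 ml Griess reagent (1% sulfanilamide, 0.1% N-naphthylethylenediamine dihydrochloride, 2% o-phosphoric acid in water). The control received an equal amount of solvent and was handled identically.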
Cc1ccc(C(=O)CC(C(=O)c2ccc(C)cc2)C2C(N)=NN=C2N)cc1 (centres undefined) gave an inhibition of 68.2%. With NC1=NC(=S)N=C(N)C1C(CS(=O)(=O)c1ccc(Cl)cc1)S(=O)(=O)c1ccc(Cl)cc1 (centres undefined) the inhibition was 48.5%.
